# Screening data deposited in PubChem BioAssay by Broad Institute.
# An excerpt weighted towards active compounds, which were near 1.9% of everything screened.
# SR-BI DiI-HDL act – SR-BI HDL lipid transfer activation; CHO ldlA[mSR-BI] cells, DiI-HDL uptake fluorescence, 3 h; 100 = double the neutral-control signal; activation, % at 12.5 µM; 320,000 tested, 0.096% active;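 active = mean replicate activation of at least 60% and every replicate at or above 60%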;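 also: 0% = median plate neutral-control signal and 100% = twice that signal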
#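 Test system: SR-BI-overexpressing, LDLR-lacking CHO cells; Medium: Ham's F12 with 0.5% BSA, HEPES 25 mM, pH 7.4; Schedule: 3 h, 37 °C; Technique: bottom-read fluorescence, 550/595 nm.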
# HIV Env fusion – HIV envelope-mediated fusion inhibition; HeLa-JRFL Env/CEM21 cell fusion, luciferase; inhibition, % at 12.3 µM; 360,000 tested, 1.1% active; AID 651610;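 active = mean replicate inhibition score of at least 50 and every replicate individually at or above 50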;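 also: 0% = plate neutral controls and 100% = maraviroc near 300 nM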
# SR-BI HDL uptake – mouse SR-BI HDL lipid transfer inhibition; ldlA[mSR-BI] CHO cells, DiI-HDL uptake fluorescence, 3 h; inhibition, % at 12.5 µM; 320,000 tested, 0.96% active; AID 488896;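 active = mean replicate inhibition of at least 70% and a set share of replicates each scoring 70 or more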;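 also: 0% = median of neutral control wells and 100% = median of positive control wells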
# Target sequence (Q61009 whole entry, looked up): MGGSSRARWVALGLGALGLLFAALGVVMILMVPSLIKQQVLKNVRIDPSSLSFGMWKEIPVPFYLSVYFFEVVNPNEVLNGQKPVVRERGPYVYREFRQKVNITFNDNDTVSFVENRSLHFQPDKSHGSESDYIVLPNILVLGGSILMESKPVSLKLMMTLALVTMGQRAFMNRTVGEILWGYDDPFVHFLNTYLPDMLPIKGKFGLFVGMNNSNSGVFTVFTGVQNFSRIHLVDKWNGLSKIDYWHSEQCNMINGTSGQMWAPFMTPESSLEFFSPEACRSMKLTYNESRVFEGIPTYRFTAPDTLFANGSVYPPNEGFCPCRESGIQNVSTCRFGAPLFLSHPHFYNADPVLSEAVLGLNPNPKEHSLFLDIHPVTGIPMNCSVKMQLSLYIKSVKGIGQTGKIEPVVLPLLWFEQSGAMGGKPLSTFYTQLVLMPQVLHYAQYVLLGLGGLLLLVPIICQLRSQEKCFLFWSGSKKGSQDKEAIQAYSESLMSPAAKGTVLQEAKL
# PglD DTNB – inhibitors of Campylobacter jejuni PglD acetyltransferase. purified PglD enzyme, DTNB colorimetric CoA detection. inhibition, % at 12.5 µM. AID 602405. 360,000 tested, 0.098% active; in the data active = inhibition above about 16%, passing the limit was not always enough
# Rtt109 Vps75 – C. albicans Rtt109 histone acetyltransferase inhibition. purified Rtt109/Vps75, ThioGlo CoA-SH fluorescence, 4 h. inhibition, % at 34.9 µM. 330,000 tested, 0.16% active;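 active = inhibition of at least 50% in every replicate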
# Glyco luc inh – N-linked glycosylation inhibition; D54 ERlucT glycosylation luciferase reporter, 24 h; percent of 100 nM tunicamycin response; reporter increase, % at 12.5 µM; 360,000 tested, 0.23% active; AID 588692;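 active = mean luciferase reporter signal, scaled so untreated is 0 and the glycosylation-blocking control 100, at or above a set limit in every replicate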;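 also: luciferase carries N-glycosylation sites so blocking glycosylation raises the light; 0% = median of neutral control wells and 100% = median of 100 nM tunicamycin wells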
# Active calls of the source: *; nt = no result shown; [ ] = dose if it differs, or a comment.
SMILES,SR-BI DiI-HDL act,HIV Env fusion,SR-BI HDL uptake,PglD DTNB,Rtt109 Vps75,Glyco luc inh
Cc1ccc(S(=O)(=O)N(C)C[C@@H]2Oc3ccc(NC(=O)Cc4cn(C)c5ccccc45)cc3CC(=O)N([C@H](C)CO)C[C@@H]2C)cc1,nt,74*[16.7 µM],nt,0,nt,nt
CCOc1ccc(N(CC(=O)NCCSCc2ccc(Cl)cc2)S(C)(=O)=O)cc1,-17,80*,17,0,0,-3
O=C1COc2ccc(-c3csc(=Nc4ccc(OC(F)F)cc4)n3CC3CCCO3)cc2N1 (stereo not given),-53,92*,53,5,10,-4
CCC/C=C/c1ccc(CN2C(CC(C)C)C(=O)N(Cc3cn(CC4CCCCC4)nn3)CCS2(=O)=O)cc1 (stereo not given),nt,89*,nt,-1,nt,-7
COc1ccc(OC)c(-c2cc(C(=O)Nc3cc(C)n(Cc4ccc(Cl)cc4)n3)no2)c1,-89,-36,89*,0,-47,3
Cc1ccc(Cn2c(N3CCN(C)CC3)nc3c2c(=O)[nH]c(=O)n3C)cc1,22,-4,-22,3,1,1
CC12C(=O)N(c3nccs3)C(=O)C1(C)C1CCC2O1 (stereo not given),nt,nt,nt,-2,nt,1
CO[C@H]1CN(C)C(=O)c2ccc(NC(=O)Nc3ccccc3)cc2OC[C@H](C)N(C(=O)Nc2c(C)noc2C)C[C@H]1C,nt,nt,nt,2,nt,nt
COC(=O)c1ccc(C(=O)Nc2nc3cc(N)c(C)cc3s2)cc1,-81,15,81*,-8,0,2
CN(C)C(=O)c1ccc(-c2ccc3c(c2)[C@H]2[C@H](CCN2C(=O)C2CCC2)[C@H](CO)N3C)cc1,nt,nt,nt,1,nt,nt
O=[N+]([O-])c1cccc(COc2cccc(CN3CCCCC3)c2)c1,-2,21,2,-4,4,-3
Cc1cc(NC(=O)c2cnn3c(C(F)(F)F)cc(-c4ccc(Br)cc4)nc23)no1,-77,-16,77*,-2,-4,-1
Cc1cc(-c2csc(N)n2)c(C)n1-c1ccc(Cl)c(Cl)c1,-70,-9,70*,nt,18,1
O=C(c1cn(Cc2ccccc2)nc1-c1ccccc1)N1CCN(c2ccccn2)CC1,-20,-47,20,nt,3,51*
COc1ccc(NC(C)=O)cc1NC(=O)c1ccc(Cl)cc1,-14,8,14,4,nt,-1
C[C@H]1CN([C@@H](C)CO)C(=O)c2cccc(NC(=O)C3CCOCC3)c2O[C@H]1CN(C)Cc1ccc(C(=O)O)cc1,nt,12[16.7 µM],nt,5,nt,nt
Cc1ccc([N+](=O)[O-])cc1NC(=O)C(Sc1ccccc1)c1ccccc1 (stereo not given),-21,67*,21,nt,-3,-5
COc1ccc(Cl)cc1NC(=O)c1c(-c2ccccc2)noc1C,-76,nt,76*,6,-4,1
COc1ccccc1-c1ccc2c(c1)C(C)(Cc1ccc(F)c(Cl)c1)C(=O)N2 (stereo not given),nt,96*,nt,2,nt,-8
Cn1c(COc2ccccc2O)[n+](C)c2ccccc21,11,10,-11,5,4,2
C[C@@H]1CCCCO[C@H](CN(C)C(=O)C2CCCCC2)[C@H](C)CN([C@@H](C)CO)C(=O)c2cc(NC(=O)C3CCCCC3)ccc2O1,nt,-4[16.7 µM],nt,2,nt,nt
C[C@@H]1CN([C@H](C)CO)C(=O)c2cc(-c3ccc(C#N)cc3)cnc2O[C@@H]1CN(C)C(=O)Nc1ccc(F)cc1,nt,-9[16.7 µM],nt,-4,nt,nt
CC1=C(C(=O)OCc2ccc3c(c2)OCO3)C(c2ccc(Cl)cc2)NC(=O)N1 (stereo not given),-44,nt,44,2,-1,-13
Cn1c(-c2ccccc2)c(C(=O)CCl)c2ccccc21,4,64*,-4,nt,19,13
COc1ccc2nc(NC(=O)c3ccccc3C(=O)O)sc2c1,14,-7,-14,3,3,2
